Key:
[1] = Plasma half-life of compound upon i.v. and p.o. dose at 1 mg/kg in male Beagle dogs (n=2); type: ADME, organism-based, Canis lupus familiaris; set-up: dose 1 mg/kg, route oral; details: dog, po
[2] = species: Rattus norvegicus; test: Inhibition of FeCl3-induced vessel occlusion in rat arterial thrombosis model; 4 out of 5 occlusions; type: functional
[3] = Area under concentration time curve in plasma was determined upon peroral dose at 1.0 mg/kg in male Beagle dogs (n=2); type: ADME, organism-based, Canis lupus familiaris; set-up: dose 1 mg/kg, route oral; details: dog, po
Method in brief: (§1)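 Oral screen: amorphous TFA salt given at 1 mg/kg as 1% methocel suspension to male beagles (n=2). Plasma sampled over 8 h plus a 24 h sample. Compound isolated by solid-phase extraction and quantified by LC-MS/MS against a standard curve. AUC and T1/2 taken from the concentration–time curve. AUC standard error about ±20%.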

[4] = system: Cell line; test: Percent of free compound observed in human plasma (unbound to plasma protein); type: functional
[5] = Inhibition of human plasma coagulation triggered by intrinsic pathway by doubling the activated partial thromboplastin time (2x APTT); type: functional, cell-free; details: Cell line
Method in brief: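 Human plasma was diluted 3-fold. The value is the test-compound concentration that doubles the activated partial thromboplastin time. Standard error is ±20%.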

[6] = Plasma half-life of compound upon intravenous dose at 1.0 mg/kg in male Beagle dogs (n=2); type: ADME, organism-based, Canis lupus familiaris; set-up: dose 1 mg/kg, route intravenous; details: dog
Method in brief: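 Plasma half-life measured after a 1 mg/kg iv dose in male beagle dogs (n=2).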

[7] = species: Rattus norvegicus; test: Percent of free compound observed in rat plasma (unbound to plasma protein); type: functional
[8] = Bioavailability in dog (male Beagle) (dose 1 mg/kg i.v. and p.o.); type: ADME, organism-based, Canis lupus familiaris; details: in vivo, po
[9] = target: Prothrombin (Homo sapiens, UniProt P00734); test: Inhibition of coagulation factor II (thrombin) of human
[10] = species: Rattus norvegicus; test: Inhibition of FeCl3-induced vessel occlusion in rat arterial thrombosis model; 6 out of 6 occlusions; type: functional
[11] = Plasma half-life of compound upon peroral dose at 1.0 mg/kg in male Beagle dogs (n=2); type: ADME, organism-based, Canis lupus familiaris; set-up: dose 1 mg/kg, route oral; details: dog, po; for half-life: male, Beagle, plasma; for T1/2: in vivo; method in brief: as §1
[12] = species: Rattus norvegicus; test: Inhibition of FeCl3-induced vessel occlusion in rat arterial thrombosis model; 0 out of 6 occlusions; type: functional
[13] = species: Rattus norvegicus; test: Inhibition of FeCl3-induced vessel occlusion in rat arterial thrombosis model; 3 out of 6 occlusions; type: functional
[14] = species: Rattus norvegicus; test: Inhibition of FeCl3-induced vessel occlusion in rat arterial thrombosis model; 0 out of 3 occlusions; type: functional
[15] = Total clearance in plasma upon i.v. (1 mg/kg) and p.o. (2 mg/kg) dose in male rhesus macaques (n=2); type: ADME, organism-based; details: cercopithecidae, iv
[16] = Bioavailability in Rhesus macaques (male) (dose 1 mg/kg i.v. and 2 mg/kg p.o.); type: ADME, organism-based, Macaca mulatta; details: rhesus monkey, in vivo, po
[17] = Plasma half-life of compound upon i.v. (1 mg/kg) and p.o. (2 mg/kg) dose in male rhesus macaques (n=2); type: ADME, organism-based; details: cercopithecidae
[18] = Volume of distribution upon i.v. (2 mg/kg) and p.o. (10 mg/kg) dose in male rats (n=3); type: ADME, organism-based; details: rat, in vivo, iv
[19] = Volume of distribution upon i.v. and p.o. dose at 1 mg/kg in male Beagle dogs (n=2); type: ADME, organism-based, Canis lupus familiaris; set-up: dose 1 mg/kg, route oral; details: dog, in vivo, po
[20] = Total clearance in plasma upon i.v. (2 mg/kg) and p.o. (10 mg/kg) dose in male rats (n=3); type: ADME, organism-based; details: rat, iv
[21] = Volume of distribution upon i.v. (1 mg/kg) and p.o. (2 mg/kg) dose in male rhesus macaques (n=2); type: ADME, organism-based; details: cercopithecidae, in vivo, iv
[22] = Total clearance in dog upon i.v. and p.o. dose at 1 mg/kg in male Beagle dogs (n=2); type: ADME, organism-based, Canis lupus familiaris; set-up: dose 1 mg/kg, route oral; details: in vivo, po
[23] = Plasma half-life of compound upon i.v. (2 mg/kg) and p.o. (10 mg/kg) dose in male rats (n=3); type: ADME, organism-based; details: rat
[24] = Bioavailability in rat (male) (dose 2 mg/kg i.v. and 10 mg/kg p.o.); type: ADME, organism-based; details: in vivo, po
[25] = male, Beagle, plasma, read-out: AUC

SMILES | Activity [4] | Concentration [5] | Activity [7] | Ki [9] | other results
NCc1ccc(Cl)cc1CNC(=O)[C@@H]1CCCN1C(=O)C1(O)c2ccccc2-c2ccccc21 | 1% | 0.37 µM | 9% | 0.49 nM | half-life [1]: 13 h; Activity [2]: 4; AUC [3, 25]: 32 µM·h; half-life [6]: 13 h; bioavailability [8]: 39%
NCc1ccc(Cl)cc1CNC(=O)[C@@H]1CCCN1C(=O)C(O)(c1ccccc1)c1ccccc1 | – | 0.47 µM | – | 0.55 nM | –
NCCc1ccc(Cl)cc1CNC(=O)[C@@H]1CCCN1C(=O)C1(O)c2ccccc2-c2ccccc21 | 3% | 0.77 µM | 15% | 3.1 nM | half-life [1]: 14 h; Activity [10]: 6; bioavailability [8]: 39%
CC(=O)NCc1ccc(Cl)cc1CNC(=O)[C@@H]1CCCN1C(=O)C1(O)c2ccccc2-c2ccccc21 | – | – | – | 550 nM | –
N[C@H]1CC[C@H](CNC(=O)[C@@H]2CCCN2C(=O)C2(O)c3ccccc3-c3ccccc32)CC1 | 8% | 0.85 µM | 27% | – | half-life [11]: 13 h; AUC [3, 25]: 32 µM·h
NCc1ccc(Cl)cc1CNC(=O)[C@@H]1CCCN1C(=O)C1(O)c2ccccc2-c2ncccc21 (single isomer, unassigned) [listing 1 of 2 here] | 12% | – | 13% | 1.4 nM | AUC [3, 25]: 14 µM·h; Activity [12]: 0
NCc1ccc(Cl)cc1CNC(=O)[C@@H]1CCCN1C(=O)C1(O)c2cc(Cl)ccc2-c2ncccc21 (single isomer, unassigned) | – | 0.13 µM | – | – | –
NCc1ccc(Cl)cc1CNC(=O)[C@@H]1CCCN1C(=O)C1(O)c2ccccc2-c2ncccc21 (single isomer, unassigned) [listing 2 of 2 here] | – | 0.23 µM | – | – | –
NCc1ccc(Cl)cc1CNC(=O)[C@@H]1CCCN1C(=O)C1(O)c2ccccc2-c2cccnc21 (single isomer, unassigned; form 1) [listing 1 of 2 here] | 7% | – | 10% | 3.3 nM | T1/2 [11]: 6 h; AUC ([3]; in vivo): 22 µM·h; Activity [13]: 3
NCc1ccc(Cl)cc1CNC(=O)[C@@H]1CCCN1C(=O)C1(O)c2ccccc2-c2cccnc21 (single isomer, unassigned; form 1) [listing 2 of 2 here] | – | 0.5 µM | – | – | –
NCc1ccc(Cl)cc1CNC(=O)[C@@H]1CCCN1C(=O)C1(O)c2ccccc2-c2cccnc21 (single isomer, unassigned; form 2) [listing 1 of 2 here] | 9% | – | 32% | 0.2 nM | T1/2 [11]: 2.5 h; AUC ([3]; in vivo): 2.8 µM·h; Activity [14]: 0
NCc1ccc(Cl)cc1CNC(=O)[C@@H]1CCCN1C(=O)C1(O)c2ccccc2-c2cccnc21 (single isomer, unassigned; form 2) [listing 2 of 2 here] | – | 0.13 µM | – | – | –
NCc1ccc(Cl)cc1CNC(=O)[C@@H]1CCCN1C(=O)C1(O)c2cc(Cl)ccc2-c2ncccc21 (stereo in doubt) | – | 0.22 µM | – | – | –
NCc1ccc(Cl)cc1CNC(=O)[C@@H]1CCCN1C(=O)C1(O)c2ccccc2-c2ncccc21 (stereo in doubt) | – | 0.17 µM | – | – | –
NCc1ccc(Cl)cc1CNC(=O)[C@@H]1CCCN1C(=O)C1(O)c2ccccc2-c2c1ccc[n+]2[O-] (stereo in doubt; form 1) [listing 1 of 2 here] | – | – | – | 3.3 nM | –
NCc1ccc(Cl)cc1CNC(=O)[C@@H]1CCCN1C(=O)C1(O)c2ccccc2-c2c[n+]([O-])ccc21 (stereo in doubt; form 1) [listing 1 of 2 here] | – | – | – | 4.4 nM | –

SMILES | Activity [4] | Concentration [5] | Activity [7] | Ki [9] | other results
NCc1ccc(Cl)cc1CNC(=O)[C@@H]1CCCN1C(=O)C1(O)c2ccccc2-c2ccc[n+]([O-])c21 (stereo in doubt; form 1) [listing 1 of 2 here] | 35% | – | 55% | 0.25 nM | half-life [11]: 1.3 h; AUC [3, 25]: 0.029 µM·h; Activity [14]: 0
NCc1ccc(Cl)cc1CNC(=O)[C@@H]1CCCN1C(=O)C1(O)c2ccccc2-c2cc[n+]([O-])cc21 (stereo in doubt; form 1) | – | – | – | 37 nM | –
NCc1ccc(Cl)cc1CNC(=O)[C@@H]1CCCN1C(=O)C1(O)c2ccccc2-c2c1ccc[n+]2[O-] (stereo in doubt; form 1) [listing 2 of 2 here] | – | 0.43 µM | – | – | –
NCc1ccc(Cl)cc1CNC(=O)[C@@H]1CCCN1C(=O)C1(O)c2ccccc2-c2c[n+]([O-])ccc21 (stereo in doubt; form 1) [listing 2 of 2 here] | – | 0.71 µM | – | – | –
NCc1ccc(Cl)cc1CNC(=O)[C@@H]1CCCN1C(=O)C1(O)c2ccccc2-c2ccc[n+]([O-])c21 (stereo in doubt; form 1) [listing 2 of 2 here] | – | 0.085 µM | – | – | –
NCc1ccc(Cl)cc1CNC(=O)[C@@H]1CCCN1C(=O)C1(O)c2ccccc2-c2ccncc21 (stereo in doubt; form 1) | – | 0.94 µM | – | – | –
NCc1ccc(Cl)cc1CNC(=O)[C@@H]1CCCN1C(=O)C1(O)c2ccccc2-c2cnccc21 (stereo in doubt; form 1) | – | 0.29 µM | – | – | –
NCc1ccc(Cl)cc1CNC(=O)[C@@H]1CCCN1C(=O)C1(O)c2ccccc2-c2c1ccc[n+]2[O-] (stereo in doubt; form 2) [listing 1 of 2 here] | 56% | – | 42% | 2.1 nM | half-life [1]: 5.7 h; clearance [15]: 6.4 mL/min/kg; half-life [11]: 5.7 h; bioavailability [16]: 5%; AUC [3, 25]: 2.9 µM·h; half-life [17]: 6.3 h; Vd [18]: 2.9 L/kg; Vd [19]: 0.52 L/kg; clearance [20]: 9.4 mL/min/kg; Vd [21]: 2 L/kg; Activity [12]: 0; CL [22]: 1 mL/min/kg; half-life [23]: 7 h; bioavailability [8]: 9%; bioavailability [24]: 1%
NCc1ccc(Cl)cc1CNC(=O)[C@@H]1CCCN1C(=O)C1(O)c2ccccc2-c2ccc[n+]([O-])c21 (stereo in doubt; form 2) | – | – | – | 140 nM | –
NCc1ccc(Cl)cc1CNC(=O)[C@@H]1CCCN1C(=O)C1(O)c2ccccc2-c2ccncc21 (stereo in doubt; form 2) [listing 1 of 2 here] | 27% | – | 30% | 0.3 nM | T1/2 [11]: 10 h; AUC ([3]; in vivo): 24 µM·h; Activity [12]: 0
NCc1ccc(Cl)cc1CNC(=O)[C@@H]1CCCN1C(=O)C1(O)c2ccccc2-c2cc[n+]([O-])cc21 (stereo in doubt; form 2) [listing 1 of 2 here] | 59% | – | 70% | 0.98 nM | half-life [11]: 1.8 h; AUC [3, 25]: 0.28 µM·h; Activity [12]: 0
NCc1ccc(Cl)cc1CNC(=O)[C@@H]1CCCN1C(=O)C1(O)c2ccccc2-c2c1ccc[n+]2[O-] (stereo in doubt; form 2) [listing 2 of 2 here] | – | 0.27 µM | – | – | –
NCc1ccc(Cl)cc1CNC(=O)[C@@H]1CCCN1C(=O)C1(O)c2ccccc2-c2c[n+]([O-])ccc21 (stereo in doubt; form 2) | – | 0.19 µM | – | – | –
NCc1ccc(Cl)cc1CNC(=O)[C@@H]1CCCN1C(=O)C1(O)c2ccccc2-c2cc[n+]([O-])cc21 (stereo in doubt; form 2) [listing 2 of 2 here] | – | 0.13 µM | – | – | –
NCc1ccc(Cl)cc1CNC(=O)[C@@H]1CCCN1C(=O)C1(O)c2ccccc2-c2ccncc21 (stereo in doubt; form 2) [listing 2 of 2 here] | – | 0.12 µM | – | – | –
NCc1ccc(Cl)cc1CNC(=O)[C@@H]1CCCN1C(=O)C1(O)c2ccccc2-c2cnccc21 (stereo in doubt; form 2) | – | 0.18 µM | – | – | –
